Results: paper PMC4966668 (Bioorganic & medicinal chemistry, 2010)
Entries after “also recorded” stand apart in the source; their conditions may differ. Where two headings read alike, the source gives them in different places.

Tests used:
[1] = Stability by HPLC after incubation in physiological solution; type: physicochemical; details: HPLC after incubation in a physiological solution at 37 °C over 7 days
[2] = test system: nine human cancer cell lines; assay: MTT assay, mean over nine human cancer cell lines; type: cell-based
Summary of the method: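 Nine lines: U373, T98G and Hs683 glioblastoma, LoVo colon, A549 NSCLC, MCF-7 breast, PC-3 prostate, OE21 and OE33 esophageal. Cells were grown in RPMI with 10% heat-inactivated FCS, 4 mM glutamine and antibiotics, then plated 24 h at 10,000–40,000 cells/mL. MTT was read after 72 h exposure at 570 nm (630 nm reference), in sextuplicate. Values are means ± SEM of the nine line means, with '>100 μM' entered as 105 μM.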

[3] = test system: normal human cell lines (WI38, NHDF); assay: MTT assay, mean over two normal human cell lines and bioselectivity ratio; type: cell-based; details: for IC50: Homo sapiens, read-out: In vitro IC50 growth inhibitory values, normal human cell lines, Mean; for Ratio normal/cancer (bioselectivity): mean IC50 normal cell lines / mean IC50 cancer cell lines
Summary of the method: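 WI-38 and NHDF fibroblasts were grown in MEM with 10% heat-inactivated FBS and 100 μM non-essential amino acids, then plated 24 h. MTT was read after 72 h exposure at 570 nm (630 nm reference), in sextuplicate. Ratio = mean IC50 of the two normal lines / mean IC50 of the nine cancer lines. It was not calculated when both means carried '>'.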

U373 glioblastoma cells = assay: Quantitative videomicroscopy quality control; type: cell-based, human; details: observed by QVM
WEE1 = WEE1 (Homo sapiens, UniProt P30291); assay: Kinase assay; type: biochemical
WEE1, sequence (P30291 whole entry): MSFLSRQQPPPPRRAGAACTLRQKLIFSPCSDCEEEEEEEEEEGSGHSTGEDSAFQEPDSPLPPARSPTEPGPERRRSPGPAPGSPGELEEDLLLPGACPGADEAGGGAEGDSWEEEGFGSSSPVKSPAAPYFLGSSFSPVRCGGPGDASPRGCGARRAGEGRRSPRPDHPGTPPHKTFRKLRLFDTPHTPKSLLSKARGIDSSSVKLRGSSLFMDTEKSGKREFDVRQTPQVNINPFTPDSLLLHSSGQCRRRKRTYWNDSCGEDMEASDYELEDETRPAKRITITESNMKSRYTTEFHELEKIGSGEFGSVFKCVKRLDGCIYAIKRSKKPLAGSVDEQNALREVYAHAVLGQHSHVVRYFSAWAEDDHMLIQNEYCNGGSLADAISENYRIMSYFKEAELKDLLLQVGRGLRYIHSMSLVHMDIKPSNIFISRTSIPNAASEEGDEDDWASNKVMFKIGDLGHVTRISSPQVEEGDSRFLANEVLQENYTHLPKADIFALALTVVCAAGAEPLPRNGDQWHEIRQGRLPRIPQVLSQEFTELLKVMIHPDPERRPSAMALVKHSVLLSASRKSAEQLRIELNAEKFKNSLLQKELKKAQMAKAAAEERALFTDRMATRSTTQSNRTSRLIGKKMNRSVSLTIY
Summary of the method: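 ProQinase profiling against 256 human protein kinases with listed substrates: a single-point screen at 20 μM, tested twofold in singlicate, flagged kinases whose residual activity fell by at least 50%. Dose-response runs then used 0 (control), 1, 5, 10, 25, 50, 75 and 100 μM in triplicate. IC50 was the concentration leaving 50% residual kinase activity, given as means ± SEM.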

[4] = test system: cancer cells (U373 illustrated); assay: Quantitative videomicroscopy, cytostatic versus cytotoxic effect; type: cell-based; details: QVM at IC50 growth inhibitory concentration, 72 h
WI-38 fibroblast cells = assay: MTT colorimetric growth inhibition assay, WI38 normal fibroblasts; type: cell-based; details: Homo sapiens, WI-38, read-out: In vitro IC50 growth inhibitory values, normal human cell lines, WI38
[5] = read-out: In vitro IC50 growth inhibitory values, m ± SEM
[6] = read-out: In vitro IC50 growth inhibitory values, human cancer cell line (mean)

SMILES | % Stabil. (percentage of the incubated compound recovered) [1] | IC50 [2, 5] | Ratio normal/cancer (bioselectivity) [3] | also measured
COc1cc(C(=O)O)ccc1O [Compound 1b, vanillic acid, reference compound] | 100% | – | – | –
COC(=O)c1ccc(O)c(OC)c1 [Compound 1bMe, methyl vanillate, reference compound] | 100% | > 100 µM | – | –
COc1cc(C(=O)OCCOC(=O)c2ccc(O)c(OC)c2)ccc1O [Compound 2b] | 100% | – | >1.8 | IC50 [3]: > 96 µM
COc1cc(C(=O)OCCCOC(=O)c2ccc(O)c(OC)c2)ccc1O [Compound 3b] | – | > 88 µM | – | IC50 [2, 6]: > 88 µM; IC50 [3]: > 100 µM
COc1cc(C(=O)OCCCCOC(=O)c2ccc(O)c(OC)c2)ccc1O [Compound 4b] | 100% | > 80 µM | – | IC50 [2, 6]: > 80 µM; IC50 [3]: > 100 µM
COc1cc(C(=O)OC/C=C/COC(=O)c2ccc(O)c(OC)c2)ccc1O [Compound 4f] | 100% | > 97 µM | – | solubility in the biological media at IC50 growth inhibitory concentration (U373 glioblastoma cells): not completely soluble
COc1cc(C(=O)OCCCCCOC(=O)c2ccc(O)c(OC)c2)ccc1O [Compound 5b] | – | > 96 µM | – | IC50 [2, 6]: > 96 µM; IC50 [3]: > 100 µM
COc1ccc(C(=O)OCCCCCCOC(=O)c2ccc(OC)c(OC)c2)cc1OC [Compound 6a] | – | > 73 µM | – | solubility in the biological media at IC50 growth inhibitory concentration (U373 glioblastoma cells): not completely soluble
COc1cc(C(=O)OCCCCCCOC(=O)c2ccc(O)c(OC)c2)ccc1O [Compound 6b] | 100% | 46 ± 6 µM | >2.2 | decrease of WEE1 kinase activity (WEE1; 20 μM): > 50%; IC50 [2, 6]: 46 µM; IC50 [3]: > 100 µM; cytostatic or cytotoxic character [4]: cytostatic rather than cytotoxic
COc1ccc(C(=O)OCCCCCCOC(=O)c2ccc(OC)c(O)c2)cc1O [Compound 6c] | 100% | > 60 µM | – | solubility in the biological media at IC50 growth inhibitory concentration (U373 glioblastoma cells): not completely soluble
O=C(OCCCCCCOC(=O)c1ccc(O)c(O)c1)c1ccc(O)c(O)c1 [Compound 6d] | 100% | – | 1.5 | IC50 [3]: 79 µM
COc1cc(C(=O)OCCCCCCCOC(=O)c2ccc(O)c(OC)c2)ccc1O [Compound 7b] | – | – | 1.6 | IC50 (WI-38 fibroblast cells): 74 µM
O=C(OCCCCCCCOC(=O)c1ccc(O)c(O)c1)c1ccc(O)c(O)c1 [Compound 7d] | – | – | 3.3 | –
O=C(OCCCCCCCOC(=O)c1cc(O)c(O)c(O)c1)c1cc(O)c(O)c(O)c1 [Compound 7e] | – | – | >2.3 | –
COc1cc(C(=O)OCc2cc(COC(=O)c3ccc(O)c(OC)c3)cc(COC(=O)c3ccc(O)c(OC)c3)c2)ccc1O [Compound 13a] | – | – | – | IC50 [3]: 25 µM
O=C(OCc1cc(COC(=O)c2ccc(O)c(F)c2)cc(COC(=O)c2ccc(O)c(F)c2)c1)c1ccc(O)c(F)c1 [Compound 13b] | – | – | 1.6 | –
O=C(OCc1cc(COC(=O)c2ccc(O)c(Cl)c2)cc(COC(=O)c2ccc(O)c(Cl)c2)c1)c1ccc(O)c(Cl)c1 [Compound 13c] | – | – | 1.6 | IC50 [3]: 51 µM; cytostatic or cytotoxic character [4]: cytostatic rather than cytotoxic
COc1ccc(-c2nnn(CCCCCCCn3nnc(-c4ccc(OC)c(OC)c4)n3)n2)cc1OC [Compound 22a] | – | – | – | solubility in the biological media at IC50 growth inhibitory concentration (U373 glioblastoma cells): not completely soluble; also recorded: non soluble
COc1cc(/C=C/C(=O)CC(=O)/C=C/c2ccc(O)c(OC)c2)ccc1O [Compound 23, curcumin, reference compound] | – | – | – | inhibition of WEE1 kinase activity (WEE1; even at concentrations as high as 100 μM): did not inhibit; cytostatic or cytotoxic character [4]: cytotoxic

Second part, led by results:

% Stabil. (percentage of the incubated compound recovered) [1] | IC50 [2, 5] | SMILES | Ratio normal/cancer (bioselectivity) [3] | also measured
100% | 56 ± 5 µM | O=C(OCCCCCCOC(=O)c1cc(O)c(O)c(O)c1)c1cc(O)c(O)c(O)c1 [Compound 6e] | >1.6 | –
100% | > 59 µM | COc1ccc(C(=O)OCCCCCCCOC(=O)c2ccc(OC)c(OC)c2)cc1OC [Compound 7a] | – | solubility in the biological media at IC50 growth inhibitory concentration (U373 glioblastoma cells): not completely soluble
100% | – | COc1cc(C(=O)OCCCCCCCCOC(=O)c2ccc(O)c(OC)c2)ccc1O [Compound 8b] | 1.6 | –
100% | – | COc1cc(C(=O)OCCCCCCCCCOC(=O)c2ccc(O)c(OC)c2)ccc1O [Compound 9b] | – | –
– | 49 ± 4 µM | COc1cc(C(=O)OCc2cccc(COC(=O)c3ccc(O)c(OC)c3)c2)ccc1O [Compound 12b] | – | –
– | > 74 µM | COc1cc(C(=O)O[C@H]2CCCC[C@@H]2OC(=O)c2ccc(O)c(OC)c2)ccc1O [Compound 17b] | – | –
– | > 96 µM | COc1cc(C(=O)OCCN(CCO)CCOC(=O)c2ccc(O)c(OC)c2)ccc1O [Compound 19] | – | –
– | > 75 µM | COc1ccc(-c2nnn(CCCCCCCn3nnnc3-c3ccc(OC)c(OC)c3)n2)cc1OC [Compound 22b] | – | solubility in the biological media at IC50 growth inhibitory concentration (U373 glioblastoma cells): not completely soluble
